Data from ChEMBL document CHEMBL2163188, “Discovery of piragliatin--first glucokinase activator studied in type 2 diabetic patients” (J Med Chem, 2012).
Activity calls are given as the source filed them. The rule behind the calls is not given here.

How the values were obtained:
Mus musculus = test: Antidiabetic activity in po dosed DIO C57Bl/6J mouse assessed as reduction of fasting and postprandial glucose level administered 1 hr before glucose challenge by OGTT; type: functional, organism-based
Summary of the method: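 Male DIO C57Bl/6J mice were fasted overnight and dosed orally at 5, 10 or 15 mg/kg in Gelucire44/14:ethanol:PEG400 (4:66:30 v/w/v). An oral glucose challenge of 1 g/kg followed 1 h later. Tail-snip blood glucose was read on a YSI analyzer up to 120 min. Food was withheld throughout; n = 6 per time point; means ± SD; Student's t test.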

[1] = target: T1, Hexokinase-4 (Homo sapiens) (UniProt P35557); test: Activation of human recombinant glucokinase assessed as concentration required for 1.5 fold increase in enzymatic activity
T1 sequence (whole entry): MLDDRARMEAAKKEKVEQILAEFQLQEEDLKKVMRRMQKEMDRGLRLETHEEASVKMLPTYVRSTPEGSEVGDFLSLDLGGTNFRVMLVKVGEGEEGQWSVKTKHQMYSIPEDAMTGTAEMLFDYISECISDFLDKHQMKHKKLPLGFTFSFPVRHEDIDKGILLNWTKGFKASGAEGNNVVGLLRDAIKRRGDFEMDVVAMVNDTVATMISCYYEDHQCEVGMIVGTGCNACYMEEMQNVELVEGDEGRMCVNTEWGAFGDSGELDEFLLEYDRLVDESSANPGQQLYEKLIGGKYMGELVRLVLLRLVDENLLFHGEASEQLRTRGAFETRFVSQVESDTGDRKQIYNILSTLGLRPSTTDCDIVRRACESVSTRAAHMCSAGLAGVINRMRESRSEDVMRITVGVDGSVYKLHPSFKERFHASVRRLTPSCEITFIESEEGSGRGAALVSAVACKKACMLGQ
Summary of the method: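 Human recombinant GK; activator at fixed concentrations from ∼0.010 to 30 μM, each in duplicate, with glucose held at 5 mM. SC1.5 is the activator concentration giving a 1.5-fold rise in enzymatic activity over untreated GK. Assay CV was about 15%.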

Liver microsomes = test: Drug degradation in human liver microsomes assessed as formation of metabolite 2 level at 20 uM after 30 mins by LCMS/MS analysis; type: ADME, Microsome; settings: 0.5 h
Summary of the method: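 Pooled human liver microsomes at 1 or 2 mg/mL protein in 0.1 M potassium phosphate pH 7.4 with 3 mM MgCl2, 1 mM EDTA and 1 mM NADPH. Substrate was 20 μM C-14 labelled compound, with 1% methanol final. Incubation ran 30 min after a 5 min preincubation and was stopped with ice-cold methanol or 50% aqueous TFA.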

Compound	Activity [1] [µM]	Drug metabolism (Liver microsomes) [ng/mL]	Activity (Mus musculus)
CS(=O)(=O)c1ccc([C@@H](CC2CCCC2)C(=O)Nc2cnccn2)cc1Cl	0.14		Active
CS(=O)(=O)c1ccc([C@@H](CC2CCC(O)C2)C(=O)Nc2cnccn2)cc1Cl (mixture of isomers)	2.37		
CS(=O)(=O)c1ccc([C@@H](CC2CCCC2=O)C(=O)Nc2cnccn2)cc1Cl (mixture of isomers)	0.19		
CS(=O)(=O)c1ccc([C@@H](CC2CCCC2O)C(=O)Nc2cnccn2)cc1Cl (mixture of isomers)	2.73		
CS(=O)(=O)c1ccc(C(CC2CCCC2)C(=O)Nc2ccc3ccccc3n2)cc1 (racemic)	1.38		
CS(=O)(=O)c1ccc(C(CC2CCCC2)C(=O)Nc2ccc3ccccc3n2)cc1Cl (racemic)	0.12		

Second part, led by results:

Activity [1] [µM]	Drug metabolism (Liver microsomes) [ng/mL]	Compound	Activity (Mus musculus)
0.135	42.7	CS(=O)(=O)c1ccc(C(CC2CCCC2)C(=O)Nc2ncc(Br)s2)cc1 (racemic)	
0.734	< 10	CS(=O)(=O)c1ccc(C(CC2CCCC2)C(=O)Nc2ncc(C(N)=O)s2)cc1 (racemic)	
1.4	< 10	CNC(=O)c1cnc(NC(=O)C(CC2CCCC2)c2ccc(S(C)(=O)=O)cc2)s1 (racemic)	
4.17	< 10	CS(=O)(=O)c1ccc(C(CC2CCCC2)C(=O)Nc2ncc([N+](=O)[O-])s2)cc1 (racemic)	
0.667	167.3	CS(=O)(=O)c1ccc(C(CC2CCCC2)C(=O)Nc2nc(CCO)cs2)cc1 (racemic)	
0.48	88.7	CS(=O)(=O)c1ccc(C(CC2CCCC2)C(=O)Nc2nc(CO)cs2)cc1 (racemic)	
0.148	48	CS(=O)(=O)c1ccc(C(CC2CCCC2)C(=O)Nc2ncc(Cl)s2)cc1 (racemic)	
1.21		CS(=O)(=O)c1ccc(C(CC2CCCC2)C(=O)Nc2ccccn2)cc1 (racemic)	
